This is a sample that favours compounds with a hit; in the whole collection about 4.1% have one here.
MrgX1 ag: human MrgX1 receptor agonism, primary screen | hit rate 0.44% among 310,000 | B-score at 10 µM | MrgX1-HEK293 cells, Fluo-4 calcium fluorescence, agonist mode; active compounds read high | Q96LB2;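 active = calcium response B-score plate-corrected fluorescence ratio at least 3 library SD, with starting fluorescence B-score inside 5 SD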
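times = overnight plating, then 30 min 37 °C plus 30 min room-temperature dye loading | assay system = stable human MrgX1 HEK293 cell line | input = fifteen thousand cells per well | signal = kinetic calcium dye fluorescence, Fluo-4 NW | dosing = compound delivered in addition one of three | read-out = B-scored fluorescence response ratio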
Kir21 inh: Kir2.1 (mouse) channel inhibition; B-score at 10 µM; P35561; HEK293-Kir2.1, FluxOR thallium flux fluorescence; active compounds read low; hit rate 0.85% among 310,000;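 active = fluorescence ratio B-score at or below minus 3 SD of library scores, with starting-brightness B-score within 2 SD, cut at about -4.2 in these data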;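 note: channel flux triggered by added potassium and thallium sulfate stimulus; B-score of peak minus minimum fluorescence over baseline after thallium stimulus; more negative B-score means stronger Kir2.1 block with less thallium influx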
Target sequence (P35561 whole entry, looked up): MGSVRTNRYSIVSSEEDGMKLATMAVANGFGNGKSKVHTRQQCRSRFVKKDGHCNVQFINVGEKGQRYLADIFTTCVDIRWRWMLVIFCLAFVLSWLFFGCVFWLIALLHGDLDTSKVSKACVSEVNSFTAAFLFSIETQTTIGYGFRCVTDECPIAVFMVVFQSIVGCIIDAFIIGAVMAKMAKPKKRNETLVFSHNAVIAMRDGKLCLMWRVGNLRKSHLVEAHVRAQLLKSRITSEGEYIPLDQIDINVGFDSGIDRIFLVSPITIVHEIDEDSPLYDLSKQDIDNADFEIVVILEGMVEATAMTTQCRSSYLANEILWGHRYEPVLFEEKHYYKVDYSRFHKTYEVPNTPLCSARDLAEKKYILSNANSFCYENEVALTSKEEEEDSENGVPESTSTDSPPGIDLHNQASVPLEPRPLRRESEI
RGS4 block: inhibitors of human RGS4; P49798; HEK293 M3R/RGS4 inducible, Fluo-4 calcium flux; active compounds read high; triggered by carbachol at its EC20; B-score at 10 µM; hit rate 0.45% among 310,000;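 active = B-score, a plate-corrected calcium signal, over three deviations above library mean, with baseline fluorescence within five deviations of library mean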;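 note: RGS4 expression induced by doxycycline in cells with stable M3 receptor; B-score is computed from the integrated fluorescence ratio over baseline after carbachol; higher B-score means a larger calcium signal and so more RGS4 inhibition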
Target sequence (P49798 whole entry, looked up): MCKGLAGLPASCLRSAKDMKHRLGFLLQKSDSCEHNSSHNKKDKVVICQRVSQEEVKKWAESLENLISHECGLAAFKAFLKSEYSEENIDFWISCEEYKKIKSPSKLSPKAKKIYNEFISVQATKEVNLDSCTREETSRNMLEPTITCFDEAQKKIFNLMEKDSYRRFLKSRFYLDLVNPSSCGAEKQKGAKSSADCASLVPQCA
RGS4 pot: potentiators or activators of RGS4. HEK293 M3R/inducible RGS4, carbachol calcium flux Fluo4; active compounds read low. B-score at 10 µM. hit rate 0.92% among 310,000;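 active = B-score of the integrated calcium signal more than 4 SD below the library mean, with starting fluorescence not abnormally high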;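 note: negative B-score means reduced calcium response which marks RGS4 activation or potentiation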
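System: HEK293 FlpIn-TREx cells, stable M3R, doxycycline-inducible RGS4. Timing: overnight RGS4 induction, 30 min dye load 37 °C, 20 min compound RT. Also added: carbachol, ECmax concentration. Measured by: Fluo4 fluorescence kinetic imaging of calcium. Evaluation: integrated calcium ratio converted to B score.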
MrgX1 antagonist: human MrgX1 receptor antagonism, primary screen. MRGX1-HEK293 calcium flux, Fluo-4, BAM8-22 antagonism; active compounds read low. hit rate 1.3% among 310,000. B-score at 10 µM;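 active = calcium-response B-score plate-corrected more than 3 library SD below zero, starting fluorescence within 5 deviations, no agonist response on first addition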;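 note: peak minus trough fluorescence over baseline after final BAM8-22 challenge near maximal dose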
MrgX1 PAM: human MrgX1 positive allosteric modulation, primary screen | Q96LB2 | MrgX1-HEK293, Fluo-4 calcium flux, FDSS; active compounds read high | B-score at 10 µM | hit rate 0.63% among 310,000 | AID 588675;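 active = plate-corrected calcium response at least 3 library SD above typical, normal starting fluorescence, not activating the receptor alone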;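 note: compound read alongside a low EC10 to EC30 dose of BAM8-22 agonist; peak minus trough fluorescence over baseline measured at the second addition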
Each line names hits and unclear results; the compound was inactive in the other large screens; ! = not confirmed by another sample.

S=C(Nc1ccccc1Cl)NC1CCN(Cc2ccccc2)CC1	Kir21 inh -6.7
COc1ccc(/C=N\NC(=O)c2cc3c(ccc4ccccc43)o2)cc1O	RGS4 pot -7.2
OC(CN1CCCCCC1)CN(c1ccccc1)c1ccccc1 (centres undefined)	none
Cc1noc(C)c1CSc1nc2ccccc2n1CCc1ccccc1	Kir21 inh -7.2
CCOC(=O)c1c(-c2ccc(C)o2)csc1NC(=O)COC(=O)c1cccs1	none
Cc1cc(C)cc(N(CCC#N)C(=O)COC(=O)C2CCN(c3ccc(C(F)(F)F)cn3)CC2)c1	RGS4 pot -7
Clc1ccccc1C1=CC(c2ccco2)n2ncnc2N1 (centres undefined)	MrgX1 ag 28.8
Cc1sc(NC(=O)c2ccco2)nc1-c1ccc2c(c1)CC(C)N2C(=O)C1CC1 (centres undefined)	RGS4 pot -7.1
Clc1ccc(OCCOCCN2CCc3ccccc3C2)c(Cl)c1	Kir21 inh -15
CC(C)(O)C(=O)NNC(=S)NCc1ccco1	MrgX1 antagonist -5.4
CCCS(=O)(=O)Nc1c(OC)ccc2c1c(C(=O)OCC)c(C)n2C	none
O=C1C(=O)N(CCCc2ccccc2)c2ccccc21	MrgX1 ag 38
N#C/C(=C(/O)c1ccc(F)cc1)c1nc2ccccc2s1	MrgX1 ag 29
COc1cc(/C=C2\N=C(c3ccccc3)OC2=O)ccc1OC(C)=O	none
CC(=O)Oc1ccc2c(=O)c(/C=N/c3cc(=O)[nH]c(=S)[nH]3)coc2c1	MrgX1 PAM 14
OCCCCNCc1ccc(OCc2ccccc2Cl)cc1	RGS4 pot -7
Cc1ccc(C(=O)N2CCN(c3ccccn3)CC2)cc1C	none
CN(C)CCCN(C(=O)c1ccc(Br)s1)c1nc2cc3c(cc2s1)OCCO3	Kir21 inh -7.8
Clc1cccc(C2Nc3cccc4cccc(c34)N2)c1Cl	none
COCCCn1c(=O)c2ccccc2n(Cc2ccccc2C)c1=O	none
Cc1ccc(N(CC(=O)N2CCOCC2)S(=O)(=O)c2ccccc2)cc1	none
CC(=O)NC1(c2ccccc2)CCN(C(=O)N2CCOCC2)CC1	none
Cc1cc(C(=O)CSc2nnc(-c3ccco3)o2)c(C)n1-c1ccc2c(c1)OCCO2	none
CN(C)c1ccc(C(=O)c2ccccc2C(=O)O)c(O)c1	none
CCCCCn1c(=N)n(CC(O)COc2ccccc2OC)c2ccccc21 (centres undefined)	Kir21 inh -4.3!
COc1ccc(/C=C2\SC(=S)N(NS(=O)(=O)c3ccc(C)cc3)C2=O)c(OC)c1	RGS4 pot -8.19
Cc1c(/C=N/NC(=O)c2ccc(O)cc2)c2ccccn2c1C(=O)c1ccc(F)cc1	none
CCCc1sc(N/N=C/c2ccccn2)nc1-c1ccc(F)cc1	RGS4 block 6.5
O=C(NN1C(=O)C2C3C=CC(C3)C2C1=O)c1ccncc1 (centres undefined)	none
CN(CC(=O)Nc1ccc(Cl)cc1)C(=O)c1cccc(S(=O)(=O)N(C)C)c1	none
Cc1ccc(C)c(N2CCN(C(=O)CCCN3C(=S)NC(C)(C)CC3C)CC2)c1 (centres undefined)	MrgX1 antagonist -4.6
Cc1ccc(C2(CCNCc3ccc(N(C)C)cc3)CCOC(C(C)C)C2)cc1 (centres undefined)	Kir21 inh -4.7
O=C(Nc1ccc(Cl)c(Cl)c1)OCCNC(=O)c1cccc(Cl)c1	MrgX1 antagonist -5.3
c1coc(C2Nc3cccc4cccc(c34)N2)c1	RGS4 block 7.23
O=C1NN(c2ccc(Cl)c(Cl)c2)C(=O)/C1=C/c1cccc(OC(=O)c2cccs2)c1	Kir21 inh -4.4, RGS4 block 25
N#C/C(=C/c1ccc(F)cc1)C(N)=S	MrgX1 ag 28
CCOC(=O)CSc1nc2ccccc2c(=O)n1CCC(=O)NCCc1ccc(OC)c(OC)c1	none
Cc1c(Cl)cccc1NC(=S)NC1CCN(Cc2ccccc2)CC1	none
CC(C)(C)n1nnnc1C(c1cccnc1)N(Cc1ccccc1)Cc1cccs1 (centres undefined)	MrgX1 antagonist -6
COc1ccccc1CN1CCCCC1C(=O)O (centres undefined)	none
Cc1ccc(CSc2nnc(CCCCCNC(=O)OC(C)(C)C)o2)cc1	none
COc1ccccc1OCC(=O)N/N=C/c1cccc2cccnc12	none
Cc1nc(N2CCN(C)CC2)c2c(C)c(C(=O)Nc3ccc(C)c(F)c3)sc2n1	Kir21 inh -6
O=C(NN1C(=O)/C(=C/c2ccc(O)c(O)c2)SC1=S)c1ccccc1	MrgX1 ag 32
Cc1ccc(S(=O)(=O)c2cc3c(=O)n4ccccc4nc3n(Cc3ccco3)c2=N)cc1C	MrgX1 ag 31
CN(C(=O)CSc1nc(-c2ccc(F)cc2)cs1)C1CCS(=O)(=O)C1 (centres undefined)	none
N=c1c2c(ncn1CCCO)Oc1c(ccc3ccccc13)C2c1ccccc1 (centres undefined)	none
CCSc1ccc(-c2nn(-c3ccccc3)cc2/C=C(/C#N)C(=O)NCCCOC)cc1	none (no result: Kir21 inh, RGS4 block, RGS4 pot)
CCOC(=O)C1=C(C)N=c2s/c(=C/c3cccc(OCC(=O)O)c3)c(=O)n2C1c1ccc(F)cc1 (centres undefined)	none
COc1cc(CNCCCN2CCOCC2)cc(Br)c1OCc1ccc(Cl)cc1	Kir21 inh -8.18
O=C(O)CC(NC(=O)OCc1ccccc1)c1ccccc1 (centres undefined)	none
CC(=O)N(C1=C(Cl)C(=O)c2ccccc2C1=O)C1CCCCC1	MrgX1 antagonist -9.6
COc1ccc(-c2cc(C(=O)OCC(=O)NC(C)C)c3ccccc3n2)cc1	Kir21 inh -4.4
O=C1/C(=C/c2ccc(Br)cc2)Oc2cc(O)ccc21	MrgX1 antagonist -9.7
O=C(c1ccc(Br)o1)N1CCN=C1SCc1cccnc1	none
N#C/C(=C\c1cccnc1)C(=O)Nc1cccc2ccccc12	Kir21 inh -4.5
O=C(NCc1ccncc1)c1ccc(Br)cc1	none
O=C(Nc1ccc(-c2nc3ccccc3s2)c(OC(=O)c2ccccc2)c1)c1ccccc1	MrgX1 antagonist -4.82
Cc1[nH]c2ccccc2c1N=Nc1cc(C(=O)O)cc(C(=O)O)c1	none
COc1cc(/C=C2/N=C(c3ccccc3)OC2=O)c(F)cc1OCc1ccccc1	MrgX1 antagonist -4.9
COc1ccc(C(=O)NCCc2nnc(SCC(=O)Nc3ccc(Br)cc3)n2C)cc1	none
Cc1nc(N2CCN(c3ccccn3)CC2)c2c(C)c(C(=O)N3CCN(c4ccc(F)cc4)CC3)sc2n1	none
Nc1ccc(N(CCO)CCO)cc1	none
CCCN(CCC)C(=O)Cn1ccc(=N)c2ccccc21	none

Screening results from PubChem BioAssay.
